Screens deposited in PubChem by Broad Institute.
A selection: hits, their analogues and other compounds. The true share with any hit is near 1.5%.
RAD52 anneal inh: blocks human RAD52 DNA annealing; recombinant RAD52 DNA annealing, FRET fluorescence; 360,000 compounds, 0.46% hits; P43351; inhibition, % at 18.7 µM;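 active = every replicate showing at least 50% inhibition; inconclusive = mean inhibition at least 50% but not in every replicate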
Target sequence (P43351 whole entry, looked up): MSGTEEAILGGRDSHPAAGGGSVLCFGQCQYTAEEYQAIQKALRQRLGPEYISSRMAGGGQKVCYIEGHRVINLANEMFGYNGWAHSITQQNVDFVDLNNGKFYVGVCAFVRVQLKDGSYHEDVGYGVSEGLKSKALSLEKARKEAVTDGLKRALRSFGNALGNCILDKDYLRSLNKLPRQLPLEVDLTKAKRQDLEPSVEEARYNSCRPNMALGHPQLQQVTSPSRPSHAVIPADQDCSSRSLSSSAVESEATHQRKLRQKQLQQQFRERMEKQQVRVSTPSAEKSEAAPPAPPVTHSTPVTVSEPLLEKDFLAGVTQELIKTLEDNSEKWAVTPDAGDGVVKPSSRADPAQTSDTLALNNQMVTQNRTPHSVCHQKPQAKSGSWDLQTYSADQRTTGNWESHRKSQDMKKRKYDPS
dFosB act-1: activators of mouse delta FosB homodimer. P13346. purified delta FosB, TAMRA-CDK5 oligo fluorescence polarization; percent of positive-control signal above neutral wells. activation, % at 25 µM. 340,000 compounds, 0.99% hits. AID 493131;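 active = mean activation above about 17%, with every replicate also reaching it, limit read from the data, passing the limit was not always enough; inconclusive = only one of the two conditions met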
S100A4 inh HTS: S100A4-myosin IIA interaction inhibition; S100A4/TAMRA-MyoIIA peptide fluorescence polarization; inhibition, % at 10.7 µM; 360,000 compounds, 0.14% hits; AID 652163;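 active = mean inhibition of at least 70% across replicates, with every replicate also reaching that level; inconclusive = mean inhibition reaches 70% but some replicates fall short; inactive = mean inhibition below 70%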
Target sequence (P26447 whole entry, looked up): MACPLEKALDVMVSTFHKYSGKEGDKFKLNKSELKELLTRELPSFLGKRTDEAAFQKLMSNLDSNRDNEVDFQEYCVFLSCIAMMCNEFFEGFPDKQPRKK
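Material: S100A4 monomer protein / Buffer or medium: 50 mM HEPES pH 7.2, 10 mM CaCl2, 100 mM KCl / Times: 5 min incubation before reading / Benchmarks: neutral control DMSO, positive control TFP / Reagent: labelled myosin peptide probe, 5 nM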
AF4-AF9 inh: MLL-AF4/AF9 protein interaction inhibition. P42568. AlphaScreen, biotin-AF4 peptide binding to FLAG-AF9. inhibition, % at 10 µM. 350,000 compounds, 0.47% hits. AID 651704;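 active = every replicate reaching a set inhibition limit, whatever the replicate mean, cut at about 25% in these data; inconclusive = mean inhibition reaches that limit but some replicates miss it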;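 note: 0% = plate neutral control median and 100% = total signal loss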
RAD54 branch: RAD54 (human) branch migration inhibition | Q92698 | RAD54 Holliday junction branch migration, FAM/BHQ fluorescence | inhibition, % at 10.4 µM | 360,000 compounds, 0.14% hits;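 active = mean normalized replicate activity at least 40 and at least half of replicates scoring 40 or more; inconclusive = only one of the two criteria met; inactive = mean below 40 and under half of replicates reaching 40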;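 note: 0% = median of neutral control wells and 100% = median of positive control wells; inhibitors cause a drop in the FAM fluorescence signal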
dFosB act-2: activators of mouse delta FosB homodimer DNA binding; shares compounds with dFosB act-1; purified delta FosB, TAMRA-CDK5 oligo fluorescence polarization; normalised: neutral wells 0, positive control 100; activation, % at 24.9 µM; 2,400 tested, under 10 active;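 active = highest replicate activation at or above 34% and every replicate reaching that threshold; inconclusive = meets only one of the two criteria; inactive = meets neither criterion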;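 note: higher polarization means more probe DNA bound by delta FosB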
An asterisk follows results filed as active; ? = inconclusive; nt = no result given.

SMILES | RAD52 anneal inh | dFosB act-1 | S100A4 inh HTS | AF4-AF9 inh | RAD54 branch | dFosB act-2
CCCCOc1ccccc1NC(=O)Cn1c(-c2nonc2N)nc2ccccc21 | nt | 74* | nt | nt | 7 | 2
O=C(N/N=C/c1cc2c(cc1Br)OCO2)c1ccccn1 | -7 | nt | 0 | 0 | -26 | nt
O=C(Cn1nc(C(=O)O)c2ccccc2c1=O)Nc1ccc(F)cc1F | -15 | 26* | 1 | -8 | -7 | 3
Cc1ccc(S(=O)(=O)N2CCN(S(=O)(=O)c3c(C)n[nH]c3C)CC2)cc1C | -6 | 32* | -2 | 0 | -7 | -1
CO[C@H]1CN(C)C(=O)c2cc(NC(=O)CC(F)(F)F)ccc2OC[C@@H](C)N(C(=O)C2CCOCC2)C[C@@H]1C | -42 | nt | -39 | -16 | nt | nt
C[C@H]1CN([C@@H](C)CO)C(=O)Cc2cc(NC(=O)Nc3ccc(C(F)(F)F)cc3)ccc2O[C@H]1CN(C)C(=O)Nc1ccc(F)cc1 | -13 | nt | 11 | 2 | 8 | nt
O=C(C[C@H]1C[C@H]2c3cc(NC(=O)Nc4ccccc4F)ccc3O[C@H]2[C@H](CO)O1)NC1CCCC1 | 5 | nt | 7 | -17 | -4 | nt
CC(=O)NC(CC(=O)O)c1ccccc1 (stereo unspecified) | -8 | -1 | -4 | 3 | -16 | nt
CNS(=O)(=O)c1cccc(C(=O)OCC(=O)NCc2ccccc2)c1 | 6 | 2 | 1 | nt | 0 | nt
OCCNc1nc2ccccc2nc1NCCO | 3 | -7 | 0 | -1 | 6 | nt
NC(=O)c1cc(-c2ccccc2)nc2ccc(Br)cc12 | -12 | 23* | -7 | -2 | -11 | 3
CCN1/C(=C\C(=S)Nc2ccccc2)Sc2ccccc21 | -12 | 4 | -15 | 10 | -12 | nt
Cc1noc(C)c1S(=O)(=O)Nc1ccc2c(c1)CC(=O)N([C@@H](C)CO)C[C@@H](C)[C@@H](CN(C)C(=O)Nc1ccc3c(c1)OCO3)O2 | nt | nt | nt | nt | 5 | nt
O=C(NCc1ccccc1)Nc1cc(Cl)ccc1Cl | -9 | 40* | -6 | -4 | -2 | 2
CC(C)C[C@@H](CN1CCCC1CN1C(=S)NC[C@@H]1Cc1ccc(O)cc1)N1C[C@H](Cc2ccccc2)N(CCc2ccccc2)C1=S (stereo partly specified) | -17 | 61* | -9 | -1 | 5 | 6
Cc1ccccc1OCC(O)CN1CCN(CCN2C(=O)c3cccc4cccc(c34)C2=O)CC1 (stereo unspecified) | 1 | 50* | -21 | 11 | nt | 0
Cc1cnc(NC(=O)Cc2ccccc2Cl)s1 | -4 | -8 | -6 | -2 | -1 | nt
N#Cc1ccc(/C=C\c2nccc3c2[nH]c2ccccc23)cc1 | -56 | ? | 1 | -10 | nt | nt
N#Cc1cccc(-c2ccc(C3[C@H]4CNC[C@@H]3N4C(=O)Nc3ccc(Cl)cc3)cc2)c1 (stereo partly specified) | -28 | nt | -24 | -4 | nt | nt
C[C@H]1CCCCO[C@@H](CN(C)C(=O)NC2CCCCC2)[C@@H](C)CN([C@@H](C)CO)C(=O)c2cc(NC(=O)Nc3cccc4ccccc34)ccc2O1 | -8 | nt | 4 | -1 | 6 | nt
COc1ccc(C)cc1NC(=O)CCNC(=O)Cn1ccc2ccccc2c1=O | 13 | 22* | -2 | -8 | 14 | 3
Cn1cnnc1SC(C(=O)Nc1cc(Cl)cc(Cl)c1)c1ccccc1 (stereo unspecified) | nt | 20* | nt | nt | nt | 12
CCCNC(=O)[C@@H]1[C@@H](CO)[C@@H]2Cn3c(ccc(-c4ccc(C(=O)N(C)C)cc4)c3=O)[C@@H]2N1CCC | -7 | nt | 2 | -2 | 0 | nt
CCN1CCN(c2nc3c(C)cccn3c(=O)c2/C=C(\C#N)S(=O)(=O)c2ccc(Cl)cc2)CC1 | -161 | 48* | -11 | 30* | nt | -2
COc1cc(C(=O)Nc2nc3ccc(S(C)(=O)=O)cc3s2)cc(OC)c1C | -7 | 30* | -1 | 9 | 5 | 1
SMILES | RAD52 anneal inh | dFosB act-1 | S100A4 inh HTS | AF4-AF9 inh | RAD54 branch | dFosB act-2
C[C@H](CO)N1C[C@H](C)[C@H](CN(C)Cc2ccccc2)Oc2cc(C#CCN(C)C)ccc2S1(=O)=O | 9 | nt | -1 | 7 | 1 | nt
CC1CCCN(C(C(=O)Nc2ccc3c(c2)OCO3)c2ccccc2)C1 (stereo unspecified) | 2 | -6 | -1 | 5 | -2 | nt
CC(C)NC(=O)N(C)C[C@H]1Oc2c(NC(=O)c3nc4ccccc4s3)cccc2C(=O)N([C@H](C)CO)C[C@@H]1C | 8 | nt | 10 | -3 | 7 | nt
Cc1cc(C)n(CC(O)Cn2c3ccc(Cl)cc3c3cc(Cl)ccc32)c(=O)n1 (stereo unspecified) | nt | 25* | nt | nt | 9 | 1
CN(C)c1ccc(C=C2C=C(c3ccccc3)OC2=O)cc1 | -9 | nt | 8 | -9 | -2 | nt
CCC(OCC(O)CN1CCN(CCN2C(=O)c3cccc4cccc(c34)C2=O)CC1)c1ccccc1 (stereo unspecified) | nt | 30* | nt | nt | nt | 5
CN(C)c1ccc(/C=C2\CCC/C(=C\c3ccccc3)C2=O)cc1 | -44 | -6 | -2 | 3 | -15 | nt
COc1ccc(/C=N/NC(=O)c2ccc(COc3cccc4cccnc34)cc2)cc1OC | -11 | 19* | 6 | 1 | 3 | -1
Cc1cccn2c(=O)c3cc(C(=O)NCCN4CCOCC4)n(C)c3nc12 | -37 | -7 | 1 | -2 | 16 | nt
COc1cc(-c2cc(C(=O)Nc3cccc(C(C)=O)c3)c3ccccc3n2)cc(OC)c1OC | -18 | 28* | 2 | 0 | 1 | 2
O=C([C@H]1[C@H](CO)[C@H]2Cn3c(cccc3=O)[C@H]2N1CC1CCCC1)N1CCc2ccccc2C1 | -13 | nt | 19 | 1 | -4 | nt
COc1ccc(-c2nc3cc(NC(=O)Cc4ccc(OC)c(OC)c4)ccc3o2)cc1 | nt | 56* | nt | nt | 7 | 4
Fc1ccc(C2=Nc3cccc4cccc(c34)N2)cc1 | -10 | 13 | -8 | 2 | 2 | nt
C[C@H]1CN([C@@H](C)CO)C(=O)c2cccc(NC(=O)Nc3ccccc3)c2O[C@H]1CN(C)Cc1ccc(Cl)c(Cl)c1 | -21 | nt | 0 | 0 | 6 | nt
O=C(C[C@@H]1C[C@@H]2c3cc(NC(=O)Cc4ccncc4)ccc3O[C@@H]2[C@H](CO)O1)NCC1CC1 | -6 | nt | 1 | -3 | 1 | nt
COc1ccc(COC(=O)c2ccc(S(=O)(=O)N3CCC(C)CC3)cc2)cc1 | 3 | 19* | -2 | -3 | 2 | 0
COc1ccc(C#Cc2ccc3c(c2)[C@H]2[C@H](CCN2C(=O)c2ccncc2)[C@H](CO)N3)cc1 | nt | nt | nt | nt | 1 | nt
CC(=O)c1sc(NC(=O)c2oc3ccc(F)cc3c2C)nc1C | -9 | 59* | -4 | -1 | 4 | -8
O=C(CN(Cc1ccc(Cl)cc1)C(=O)CN1C(=O)COc2ccccc21)NC1CCCC1 | -8 | 29* | -1 | 0 | -5 | 8
Cc1nnc(SCC(=O)Nc2ccccc2F)n1Cc1ccco1 | 3 | 3 | -3 | 2 | -16 | nt
O=C(NCc1ccccn1)c1ccc2c(=O)n3nc(Nc4ccccc4)sc3nc2c1 | -3 | 27* | 2 | 0 | -4 | 4
